Here are results for six compounds from ChEMBL document CHEMBL4665690, “Proversilins A-E, Drimane-Type Sesquiterpenoids from the Endophytic Aspergillus versicolor” (J Nat Prod, 2020).

Common to all, as to assay type: functional, cell-based
The test system of one assay is SW480. The experiment in a line: Cytotoxicity against human SW480 cells assessed as reduction in cell viability after 48 hrs by MTT assay. As to conditions: SW480, 48 h. In outline:
(§1)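 Cells exposed 48 h to compounds at 0.0625 to 40 μM, with cisplatin and paclitaxel as positive controls. Survival read by MTT, absorbance at 570 nm. Data are means of three replicates. IC50 derived from a standard dose–response curve fit.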
In general terms: Formazan colour is commonly taken as a measure of viable cells.

A further assay deals with A549. Nature of the assay: Cytotoxicity against human A549 cells assessed as reduction in cell viability after 48 hrs by MTT assay. As to conditions: A549, 48 h. In outline:
as §1

The subject of another assay is SMMC-7721. Nature of the assay: Cytotoxicity against human SMMC-7721 cells assessed as reduction in cell viability after 48 hrs by MTT assay. As to conditions: SMMC-7721, 48 h. Summed up:
as §1

In another assay the test system is MCF7. Nature of the assay: Cytotoxicity against human MCF7 cells assessed as reduction in cell viability after 48 hrs by MTT assay. As to conditions: MCF7, 48 h. In outline:
as §1

The test system of the next assay is HL-60. Nature of the assay: Cytotoxicity against human HL-60 cells assessed as reduction in cell viability after 48 hrs by MTT assay. As to conditions: HL-60, 48 h. Summed up: as §1
In a further assay the test system is NCM460. The experiment in a line: Cytotoxicity against human NCM460 cells assessed as reduction in cell viability after 48 hrs by MTT assay. The settings on record: NCM460, 48 h. Summed up: as §1

Bounds are passed on as bounds.

What is called IC50 is the concentration at which inhibition is half-maximal. As to `C[C@]1(CO)CCC[C@]2(C)C3=C(CC[C@@H]12)C(=O)OC3`, the IC50 in the assay with SW480, in the assay on A549, in the assay with SMMC-7721, in the assay on MCF7, with HL-60 and in the assay with NCM460 was > 40 µM throughout.
Take `CC(=O)N[C@H](CC(=O)O[C@@H]1CC(C)(C)[C@@H]2CCC3=C(COC3=O)[C@@]2(C)C1)c1ccccc1`: the IC50 with SW480 is 12.4 µM; in the assay on A549, 15 µM; in the assay with SMMC-7721, 12.6 µM; in the assay with MCF7 it was 11.8 µM; in the assay on HL-60 it was 7.3 µM; in the assay on NCM460, > 40 µM.
For the compound `CC(=O)N[C@H](CC(=O)OC[C@@]1(C)CCC[C@]2(C)C3=C(CC[C@@H]12)C(=O)OC3)c1ccccc1`, the IC50 in the assay with SW480, in the assay on A549, with SMMC-7721, in the assay on MCF7, in the assay with HL-60 and with NCM460 was > 40 µM each time.
`CC(=O)N[C@H](CC(=O)O[C@@H]1C[C@](C)(CO)[C@@H]2CCC3=C(COC3=O)[C@@]2(C)C1)c1ccccc1`: the IC50 in the assay on SW480, with A549, in the assay on SMMC-7721, in the assay on MCF7, with HL-60 and in the assay on NCM460 was > 40 µM throughout.
Turning to `CC(=O)N[C@H](CC(=O)O[C@@H]1C[C@](C)(C=O)[C@@H]2CCC3=C(COC3=O)[C@@]2(C)C1)c1ccccc1`, the IC50 in the assay on SW480 was 16.4 µM; with A549 it was 28.4 µM; in the assay on SMMC-7721 it was 19.4 µM; in the assay with MCF7, 18.3 µM; in the assay with HL-60 it was 9.9 µM; with NCM460, > 40 µM.
Turning to `CC(=O)O[C@H]1C(=O)[C@@]2(C)[C@H]([C@H](OC(=O)c3ccccc3)[C@]3(O)C[C@H](OC(=O)[C@H](O)[C@@H](NC(=O)c4ccccc4)c4ccccc4)C(C)=C1C3(C)C)[C@]1(OC(C)=O)CO[C@@H]1C[C@@H]2O` [PACLITAXEL], the IC50 with SW480, in the assay with A549, with SMMC-7721, in the assay with MCF7, in the assay on HL-60 and in the assay on NCM460 was < 0.008 µM each time.
